A short description of assay [1]: reduced viability of SK-BR-3 breast cancer cells – cell-based, 24 h, human, pilot screen (AID 572).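 Also: compound exposure lasted between 18 and 24 h rather than exactly 24 h; 100% = carrier-treated control wells.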 The settings on record: SK-BR-3 viability, CellTiter-Glo luminescence, at 10 µM, stronger effect = lower value. A general note: ATP-based viability assays read luminescence as a measure of living cells.
A short description of assay [2]: HUVEC growth inhibition – cell-based, human, primary screen (AID 575;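 active = viability at or below 30% in both replicate assays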;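 also: 100% = median of untreated cell wells with 0.1% DMSO on each plate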). The note with it: HUVEC proliferation, CellTiter-Glo luminescence, 72 h; at 10 µM; stronger effect = lower value. The method in brief: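 Test system: primary human umbilical vein endothelial cells; medium: endothelial basal medium with 2% FBS plus growth supplements; dosing: 10 µM compound only; times: 72 h treatment at 37 °C; signal: CTG luminescence; read-out: % viability relative to median vehicle-well signal on each plate; control set: vehicle and MePR control wells; plate: 384-well, collagen-coated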

The nature of assay [3]: H69AR cell proliferation blockers – human, duplicate replicates, primary screen (AID 580;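 active = viability at or under a set limit in both replicates, limit being median viability minus 3 SD, cut at about 48% in these data, passing the limit was not always enough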;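 also: 100% = mean luminescence of untreated wells and 0% = no signal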). The note with it: H69AR lung tumor cells viability, ATP luminescence, 72 h; at 10 µM; stronger effect = lower value.
Assay [4] can be described thus: MRP1 drug-resistance reversers in H69AR cells – cell-based, doxorubicin co-treatment, pilot screen (AID 601;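 active = viability loss from added drug above about 55%, and viability with drug at most 40%, in both replicates, limit read from the data, passing the limit was not always enough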). The settings on record: CellTiter-Glo, 72 h, at 10 µM; for differential viability (reversal): stronger effect = higher value.
A short description of assay [5]: yeast transport mutant growth inhibition pilot in 384-well plates, post-Golgi transport modulator project (AID 636; in the data active = inhibition above about 31%). The note with it: absorbance 615 nm, about 18 h, stronger effect = higher value.
Assay [6] in a line: growth suppression of yeast trafficking mutant, preliminary HTS, modulators of trafficking downstream of Golgi apparatus project, 1536-format plate, OD 615 nm (AID 637; in the data active = inhibition above about 30%). The settings on record: yeast transport mutant growth, absorbance 615 nm, 18 h; stronger effect = higher value.
Setting [7] is: H69AR cells + 2 uM doxorubicin, measured here: viability with 2 uM doxorubicin, stronger effect = lower value.
Setting [8] is: H69AR cells, compound alone cytotoxicity.

The source made the active and inactive calls.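 The calls were made as follows, unless noted: active = viability at or below 10% of carrier control in both of two separate runs; inconclusive = viability at or below 10% in only one of the two runs; inactive = the rest.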

In the case of `CCN(CC)C(=O)c1ccc(O)c(OC)c1`, the viability (commonly a read-out of living cells in per cent, often relative to untreated cells) in assay [1] was 100% (inactive); in assay [2], 90.7% (inactive); in assay [3] it was 101% (inactive); in assay [4] (setting [7]), 101%; in assay [4] (setting [8]), 101%. In addition, in assay [4] (H69AR cells + 2 uM doxorubicin), the differential viability (reversal) is 0.23% (inactive). The inhibition (usually the drop in the measured response relative to a control, in per cent) in assay [5] was -4.94% (inactive); in assay [6], -5% (inactive).
Turning to `O=C(CCNS(=O)(=O)c1ccc(Br)s1)N1CCCCC1`, the viability in assay [1] was 90% (inactive); in assay [2], 107% (inactive); in assay [3], 94.2% (inactive); in assay [4] (setting [7]), 86.5%; in assay [4] (setting [8]), 94.2%. The differential viability (reversal) in assay [4] (H69AR cells + 2 uM doxorubicin) was 7.65% (inactive). The inhibition was -6.03% (inactive) in assay [5] and -4.19% (inactive) in assay [6].
For the compound `COc1cccc(S(=O)(=O)Nc2ccc(C(=O)N3CCN(C(=O)c4ccco4)CC3)cc2)c1`, the viability in assay [1] is 85% (inactive); in assay [2] it was 104% (inactive); in assay [3], 86.3% (inactive); in assay [4] (setting [7]) it was 71.5%; in assay [4] (setting [8]) it was 86.3%. The differential viability (reversal) in assay [4] (H69AR cells + 2 uM doxorubicin) was 14.7% (inactive). In addition, the values for the inhibition in assay [5] and in assay [6] were -2.19% (inactive) and -0.97% (inactive), respectively.
On to `O=C(Nc1ccc(F)cc1)NC1CCN(Cc2nnnn2Cc2ccco2)CC1`, for which the viability in assay [1] is 92% (inactive); in assay [2], 70.5% (inactive); in assay [3], 88.2% (inactive); in assay [4] (setting [7]) it was 88.5%; in assay [4] (setting [8]) it was 88.2%. Further, in assay [4] (H69AR cells + 2 uM doxorubicin), the differential viability (reversal) is -0.315% (inactive). The inhibition in assay [5] is -5.21% (inactive); in assay [6], -7.9% (inactive).
For the compound `COc1ccc(CCN2CC(O)=C(c3nc4ccccc4c(=O)[nH]3)C2=N)cc1OC`, the viability in assay [1] is 105% (inactive); in assay [2], 85.6% (inactive); in assay [3], 80.8% (inactive); in assay [4] (setting [7]) it was 85.6%; in assay [4] (setting [8]) it was 80.8%. Besides, the differential viability (reversal) in assay [4] (H69AR cells + 2 uM doxorubicin) is -4.8% (inactive). The inhibition is -1.95% (inactive) in assay [5] and 1.8% (inactive) in assay [6].
On to `CC(C)N(C(=O)N1CCC(c2nc(-c3ccncc3)no2)CC1)C(C)C`, for which the viability is 79% (inactive) in assay [1]; 105% (inactive) in assay [2]; 102% (inactive) in assay [3]; 106% in assay [4] (setting [7]); 102% in assay [4] (setting [8]). The differential viability (reversal) in assay [4] (H69AR cells + 2 uM doxorubicin) was -3.66% (inactive). Further, the inhibition in assay [5] was -4.86% (inactive); in assay [6] it was -5.64% (inactive).
For the compound `CC(C)(C)n1ncc2c(=O)n(CC(=O)NCc3ccc(F)cc3)cnc21`, the viability in assay [1] is 95% (inactive); in assay [2] it was 63.4% (inactive); in assay [3], 14.6% (active); in assay [4] (setting [7]), 74.4%; in assay [4] (setting [8]), 14.6%. For the same compound, the differential viability (reversal) in assay [4] (H69AR cells + 2 uM doxorubicin) was -59.8% (inactive). Moreover, the values for the inhibition in assay [5] and in assay [6] were 2.43% (inactive) and -5.27% (inactive), respectively.
With `N[C@@H](C(=O)N[C@@H]1C(=O)N2C(C(=O)O)=C(Cl)CS[C@H]12)c1ccccc1`, the viability is 108% (inactive) in assay [1]; 98% (inactive) in assay [2]; 114% (inactive) in assay [3]; 103% in assay [4] (setting [7]); 114% in assay [4] (setting [8]). For the same compound, in assay [4] (H69AR cells + 2 uM doxorubicin), the differential viability (reversal) is 10.7% (inactive). Also, the inhibition is -2.6% (inactive) in assay [5] and 4.83% (inactive) in assay [6].
`CN(C)C(=O)Oc1ccc[n+](C)c1`: the viability is 92% (inactive) in assay [1]; 102% (inactive) in assay [2]; 87% (inactive) in assay [3]; 81.6% in assay [4] (setting [7]); 87% in assay [4] (setting [8]). In assay [4] (H69AR cells + 2 uM doxorubicin), the differential viability (reversal) is 5.36% (inactive). Also, the inhibition in assay [5] is -1.17% (inactive); in assay [6] it was -2.33% (inactive).
Turning to `COC(=O)c1ccccc1NC(=O)C12CCC(C)(C(=O)O1)C2(C)C` (stereo unspecified), the viability in assay [1] is 84% (inactive); in assay [2] it was 87.6% (inactive); in assay [3], 90.5% (inactive); in assay [4] (setting [7]), 76.8%; in assay [4] (setting [8]), 90.5%. In addition, the differential viability (reversal) in assay [4] (H69AR cells + 2 uM doxorubicin) is 13.7% (inactive). The values for the inhibition in assay [5] and in assay [6] were -6.58% (inactive) and 0% (inactive), respectively.
Consider `Cc1ccc(S(=O)(=O)NCC(=O)OCC(=O)Nc2ncc(Cl)cc2Cl)cc1`, for which the viability is 82% (inactive) in assay [1]; 91.2% (inactive) in assay [2]; 99.6% (inactive) in assay [3]; 116% in assay [4] (setting [7]); 99.6% in assay [4] (setting [8]). The differential viability (reversal) in assay [4] (H69AR cells + 2 uM doxorubicin) is -16.6% (inactive). In addition, the inhibition in assay [5] is -5.21% (inactive); in assay [6], 1.45% (inactive).
On to `Cc1cc(NC(=O)Cc2c(F)cccc2Cl)no1`, for which the viability was 102% (inactive) in assay [1]; 95.5% (inactive) in assay [2]; 96% (inactive) in assay [3]; 89.2% in assay [4] (setting [7]); 96% in assay [4] (setting [8]). The differential viability (reversal) in assay [4] (H69AR cells + 2 uM doxorubicin) was 6.76% (inactive). In addition, the values for the inhibition in assay [5] and in assay [6] were -7.26% (inactive) and 3.64% (inactive), respectively.

For the origin of these results see PubChem BioAssay.
